From ChEMBL document CHEMBL1156117, “Anti-trypanosomatid benzofuroxans and deoxygenated analogues: synthesis using polymer-supported triphenylphosphine, biological evaluation and mechanism of action studies” (Eur J Med Chem, 2009)
Active and inactive are the calls of the source. The rule behind the calls is not given here.

Experiments:
[1] = Selectivity index, ratio of IC50 for mouse J774 macrophages to IC50 for Trypanosoma cruzi Tulahuen 2 epimastigotes
Trypanosoma cruzi [2] = experiment: Antitrypanosomal activity against Trypanosoma cruzi epimastigotes; type: functional, organism-based
J774 = experiment: Cytotoxicity against mouse J774 macrophages after 48 hrs by MTT assay; type: cell-based
Method in brief: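 Exposed to compounds (1.0–400.0) for 48 h, washed with PBS, then MTT 0.4 mg/mL for 3 h. Formazan dissolved in DMSO, OD595 read. Triplicate per concentration, six growth controls. % cytotoxicity calculated against blanks.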

Leishmania braziliensis [3] = experiment: Antileishmanial activity against Leishmania braziliensis MHOM/BR/00/LTB300 promastigotes assessed as parasite viability after 5 days by MTT assay; type: functional, organism-based; settings: MHOM/BR/00/LTB300, 120 h
Method in brief: (§1)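 Promastigotes (L. braziliensis, L. pifanoi) grown at 28 °C in axenic RPMI with 5% FBS. T. cruzi CL Brener epimastigotes grown in BHI-tryptose with 5% foetal serum. 24-well plates, 1 mL/well, seeded from exponential-phase culture. Compounds in DMSO, added at several concentrations (0.5–50.0) and kept 5 days. Then MTT 0.4 mg/mL for 3 h at 37 °C. Formazan dissolved in DMSO, OD595 read. Triplicate per concentration, six growth controls. Cytotoxicity % calculated against growth and medium blanks, IC50 derived.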

Trypanosoma cruzi [4] = experiment: Antitrypanosomal activity against Trypanosoma cruzi CL Brener epimastigotes assessed as parasite viability after 5 days by MTT assay; type: functional, organism-based; settings: 120 h
Method in brief: as §1

Trypanosoma cruzi [5] = experiment: Antitrypanosomal activity against Trypanosoma cruzi Tulahuen 2 epimastigotes assessed as parasite growth inhibition after 5 days; type: functional, organism-based
Method in brief: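 Tulahuen 2 epimastigotes grown at 28 °C in BHI-tryptose with 5% foetal calf serum. Late-log cells seeded at 3×10⁶/mL in 24-well plates with compound from DMSO stock (final DMSO ≤0.8%; control 0.8% DMSO). A610 read at day 0 and day 5. Growth inhibition calculated from the corrected absorbance ratio to control; IC50 is the concentration giving 50% of the control ratio.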

Trypanosoma cruzi [6] = experiment: Induction of free radical production Trypanosoma cruzi microsomal fraction at 1 mM using DMPO and FXN spin trapping by ESR spectroscopic analysis; type: functional; settings: Microsome
Method in brief: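 T. cruzi microsomal fraction at 4 mg protein/mL, in 20 mM phosphate buffer pH 7.4 with 1 mM NADPH, 1 mM EDTA and 100 mM DMPO or FXN spin trap. Compound added at 1 mM final, dissolved in spectroscopy-grade DMF. Radical adducts detected by ESR.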

Leishmania pifanoi = experiment: Antileishmanial activity against Leishmania pifanoi MHOM/VE/57/LV135 promastigotes assessed as parasite viability after 5 days by MTT assay; type: functional, organism-based; settings: MHOM/VE/57/LV135, 120 h
Method in brief: as §1

Leishmania braziliensis [7] = experiment: Inhibition of Leishmania braziliensis MHOM/BR/00/LTB300 promastigotes mitochondrial dehydrogenase at 20 uM by MTT assay relative to control; settings: TDE = time-dependent effect
Method in brief: (§2)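 10⁶ parasites/well (T. cruzi Tulahuen 2 or Y epimastigotes, or L. braziliensis LTB300 promastigotes) in 500 µL medium with 20 µM compound, at 28 °C for up to 240 min; untreated duplicate wells served as time-matched controls. MTT (5 mg/mL stock in PBS) added for 2 h, stopped with acidic isopropanol, A570 read. Activity expressed as % of untreated parasites.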

Trypanosoma cruzi [8] = experiment: Inhibition of Trypanosoma cruzi Tulahuen 2 mitochondrial dehydrogenase at 20 uM after 120 mins by MTT assay relative to control
Method in brief: as §2

[9] = biological target: Cruzipain (Trypanosoma cruzi) (UniProt P25779); experiment: Inhibition of Trypanosoma cruzi cruzipain at 100 uM
[10] = biological target: Cruzipain (Trypanosoma cruzi) (UniProt P25779); experiment: Inhibition of Trypanosoma cruzi cruzipain at 25 uM
[11] = biological target: Cruzipain (Trypanosoma cruzi) (UniProt P25779); experiment: Inhibition of Trypanosoma cruzi cruzipain at 50 uM
Trypanosoma cruzi [12] = experiment: Inhibition of Trypanosoma cruzi Y mitochondrial dehydrogenase at 20 uM after 120 mins by MTT assay relative to control
Method in brief: as §2

Leishmania braziliensis [13] = experiment: Ratio of compound IC50 to Miltefosine IC50 for Leishmania braziliensis MHOM/BR/00/LTB300 promastigotes; type: functional
[14] = Trypanosoma cruzi, Tulahuen 2, 120 h

Cruzipain (Trypanosoma cruzi), sequence (P25779 123-467 limits assumed): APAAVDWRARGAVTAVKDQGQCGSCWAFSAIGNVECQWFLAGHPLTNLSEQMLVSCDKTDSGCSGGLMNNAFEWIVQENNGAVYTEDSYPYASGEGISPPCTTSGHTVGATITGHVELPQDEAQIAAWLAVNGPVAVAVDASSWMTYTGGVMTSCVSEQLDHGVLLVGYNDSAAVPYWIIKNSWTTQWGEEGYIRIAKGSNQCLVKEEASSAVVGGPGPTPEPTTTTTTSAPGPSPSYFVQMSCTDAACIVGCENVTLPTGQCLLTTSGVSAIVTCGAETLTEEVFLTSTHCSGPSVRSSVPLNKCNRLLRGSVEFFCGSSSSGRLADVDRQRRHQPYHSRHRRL

| Compound | Selectivity Index [1] | IC50 (J774; Mus musculus, J774, 48 h) | IC50 (Trypanosoma cruzi [4]) | IC50 (Trypanosoma cruzi [5]; [14]) | other results |
| --- | --- | --- | --- | --- | --- |
| [O-][n+]1onc2ccc(/C=C/[S+]([O-])c3ccccc3)cc21 (stereo in doubt; 3E) | 11.5 |  |  |  | IC50 (Trypanosoma cruzi [2]): 2.6 µM; IC50 (J774; j774): 30 µM; IC50 (Leishmania braziliensis [3]): 31.5 µM |
| O=S(=O)(/C=C\c1ccc2no[n+]([O-])c2c1)c1ccccc1 | 10 | 11 µM |  |  | IC50 (Trypanosoma cruzi [2]): 1.1 µM; IC50 (Leishmania braziliensis [3]): 10.8 µM |
| [O-][n+]1onc2ccc(/C=C\Sc3ccc(F)cc3)cc21 |  |  | 5.9 µM | 12 µM | Activity (Trypanosoma cruzi [6]): Active; IC50 (Leishmania pifanoi): 4.5 µM; IC50 (Leishmania braziliensis [3]): 1.7 µM |
| [O-][n+]1onc2ccc(/C=C/c3ccccc3)cc21 |  |  |  |  | IC50 (Trypanosoma cruzi [2]): 10.7 µM |
| [O-][n+]1onc2ccc(/C=C/Sc3ccc(F)cc3)cc21 | 7 | 35 µM | 5.5 µM | 5 µM | Activity (Trypanosoma cruzi [6]): Active; IC50 (Leishmania pifanoi): 4.3 µM; IC50 (Leishmania braziliensis [3]): 4.3 µM |
| [O-][n+]1onc2ccc(/C=C/Sc3ccccc3)cc21 |  |  |  |  | IC50 (Trypanosoma cruzi [2]): 2.6 µM; IC50 (Leishmania pifanoi): 4.3 µM; IC50 (Leishmania braziliensis [3]): 1.5 µM |
| C=CS(=O)(=O)Cc1ccc2no[n+]([O-])c2c1 |  |  |  |  | IC50 (Trypanosoma cruzi [2]): 14.6 µM; Activity (Leishmania braziliensis [7]): tde; IC50 (Leishmania braziliensis [3]): 16.8 µM; inhibition (Trypanosoma cruzi [8]): 58.5% |
| Cc1ccc(S(=O)(=O)/C=C/c2ccc3no[n+]([O-])c3c2)cc1 | 1.1 | 8 µM | 9.6 µM | 4.3 µM |  |
| O=S(=O)(C=Cc1ccc2no[n+]([O-])c2c1)c1ccc(Cl)cc1 |  |  |  |  | inhibition (Trypanosoma cruzi [8]): 4% |
| O=C(/C=C/c1ccc2no[n+]([O-])c2c1)c1ccc([N+](=O)[O-])cc1 | 13.3 | 32 µM |  | 2.4 µM |  |
| [O-][n+]1onc2ccc(/C=C\c3ccccc3)cc21 |  |  |  |  | IC50 (Trypanosoma cruzi [2]): 7 µM |
| Cc1ccc([S+]([O-])/C=C/c2ccc3no[n+]([O-])c3c2)cc1 (centres undefined) |  |  | 6 µM | 4.6 µM |  |
| Cc1ccc(S(=O)(=O)/C=C\c2ccc3no[n+]([O-])c3c2)cc1 |  |  | 5.1 µM | 3.6 µM |  |
| O=C(/C=C/c1ccc2nonc2c1)c1ccc(Cl)cc1 | <2.5 | 251 µM |  | > 100 µM |  |
| COc1ccc(C(=O)/C=C/c2ccc3no[n+]([O-])c3c2)cc1 (stereo in doubt; 11) | 7.6 |  |  |  | IC50 (Trypanosoma cruzi [5]): 4.1 µM; IC50 (J774; j774): 31 µM; inhibition [9]: 13% |
| [O-][n+]1onc2ccc(/C=C\Sc3ccc(Cl)cc3)cc21 |  |  | 2.8 µM | 4.2 µM |  |
| O=S(=O)(/C=C\c1ccc2no[n+]([O-])c2c1)c1ccc(F)cc1 |  |  | 2.9 µM | 2.7 µM | inhibition [10]: 0%; inhibition [11]: 0%; Activity (Trypanosoma cruzi [6]): Active; inhibition [9]: 0% |
| Cc1ccc([S+]([O-])/C=C\c2ccc3no[n+]([O-])c3c2)cc1 (centres undefined) |  |  | 8.4 µM | 6.7 µM |  |
| [O-][n+]1onc2ccc(/C=C\[S+]([O-])c3ccccc3)cc21 (centres undefined) | 20 | 14 µM |  |  | IC50 (Trypanosoma cruzi [2]): 0.7 µM; inhibition (Trypanosoma cruzi [12]): 25%; Activity (Leishmania braziliensis [7]): tde; IC50 (Leishmania braziliensis [3]): 4.6 µM |
| [O-][n+]1onc2ccc(/C=C\Sc3ccccc3)cc21 |  |  |  |  | IC50 (Trypanosoma cruzi [2]): 3.8 µM; inhibition [10]: 11%; inhibition [11]: 22%; inhibition [9]: 30%; Ratio IC50 (Leishmania braziliensis [13]): 10; IC50 (Leishmania pifanoi): 4.5 µM; IC50 (Leishmania braziliensis [3]): 0.9 µM |

| Compound | Selectivity Index [1] | IC50 (J774; Mus musculus, J774, 48 h) | IC50 (Trypanosoma cruzi [4]) | IC50 (Trypanosoma cruzi [5]; [14]) | other results |
| --- | --- | --- | --- | --- | --- |
| O=C(/C=C/c1ccc2no[n+]([O-])c2c1)c1ccc(Cl)cc1 | 1.1 | 28 µM |  | 25 µM |  |
| O=S(=O)(/C=C\c1ccc2no[n+]([O-])c2c1)c1ccc(Cl)cc1 |  |  | 2.3 µM | 1.3 µM |  |
| [O-][n+]1onc2ccc(C=CSc3ccccc3)cc21 | 10 | 30 µM |  |  | inhibition (Trypanosoma cruzi [8]): 14.5% |
| [O-][n+]1onc2ccc(/C=C\[S+]([O-])c3ccc(Cl)cc3)cc21 (centres undefined) | 6.3 | 10 µM | 4.7 µM | 2.7 µM |  |
| O=S(=O)(/C=C/c1ccc2no[n+]([O-])c2c1)c1ccc(Cl)cc1 |  |  | 4.8 µM | 4.8 µM |  |
| [O-][n+]1onc2ccc(/C=C\[S+]([O-])c3ccc(F)cc3)cc21 (centres undefined) |  |  | 3.2 µM | 1.6 µM |  |
| [O-][n+]1onc2ccc(/C=C/[S+]([O-])c3ccc(Cl)cc3)cc21 (centres undefined) | 4 | 18 µM | 6.7 µM | 5.5 µM |  |
| O=S(=O)(/C=C/c1ccc2no[n+]([O-])c2c1)c1ccccc1 (stereo in doubt; 25) | 3.1 |  |  |  | IC50 (J774; j774): 78 µM |
| O=C(/C=C/c1ccc2no[n+]([O-])c2c1)c1ccccc1 | 9.4 | 47 µM |  | 5 µM | inhibition [10]: 0%; inhibition [11]: 0%; inhibition [9]: 0%; inhibition (Trypanosoma cruzi [8]): 21.8% |
| O=S(=O)(C=Cc1ccc2no[n+]([O-])c2c1)c1ccc(F)cc1 |  |  |  |  | inhibition (Trypanosoma cruzi [8]): 17.6% |
| Cc1ccc(S/C=C/c2ccc3no[n+]([O-])c3c2)cc1 |  |  | 4.7 µM | 1.9 µM |  |
| O=C(/C=C/c1ccc2nonc2c1)c1ccccc1 | 1.1 | 102 µM |  | 97 µM |  |
| O=S(=O)(/C=C/c1ccc2no[n+]([O-])c2c1)c1ccccc1 (stereo in doubt; 4E) [listing 1 of 2 here] | 10 |  |  |  | IC50 (Trypanosoma cruzi [2]): 1.6 µM; IC50 (J774; j774): 16 µM; IC50 (Leishmania braziliensis [3]): 21.5 µM |
| Cc1ccc(S/C=C\c2ccc3no[n+]([O-])c3c2)cc1 |  |  | 4.1 µM | 4.2 µM |  |
| O=S(=O)(/C=C/c1ccc2no[n+]([O-])c2c1)c1ccc(F)cc1 |  |  | 6.3 µM | 7.5 µM | Activity (Trypanosoma cruzi [6]): Active |
| [O-][n+]1onc2ccc(/C=C/[S+]([O-])c3ccc(F)cc3)cc21 (centres undefined) |  |  | 6.2 µM | 4.5 µM |  |
| [O-][n+]1onc2ccc(/C=C/[S+]([O-])c3ccccc3)cc21 (stereo in doubt; 24) | >10 |  |  |  | IC50 (J774; j774): > 400 µM |
| O=S(=O)(/C=C/c1ccc2no[n+]([O-])c2c1)c1ccccc1 (stereo in doubt; 4E) [listing 2 of 2 here] |  |  |  |  | inhibition (Trypanosoma cruzi [12]): 25%; Activity (Leishmania braziliensis [7]): tde |
| O=C(/C=C/c1ccc2nonc2c1)c1ccc([N+](=O)[O-])cc1 | <1.3 | 131 µM |  | > 100 µM |  |
| [O-][n+]1onc2ccc(/C=C/Sc3ccc(Cl)cc3)cc21 |  |  | 1 µM | 1.9 µM | Ratio IC50 (Leishmania braziliensis [13]): 10; IC50 (Leishmania pifanoi): 4.6 µM; IC50 (Leishmania braziliensis [3]): 0.9 µM |
